XBP1 UPR activ: activators of adaptive arm of unfolded protein response (XBP1). CHO-XBP1 luciferase reporter, IRE1-XBP1 UPR activation, luminescence; percent of tunicamycin response, DMSO as zero. activation, % at 20 µM. 0.33% of 330,000 active. AID 463104;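 active means versus positive control, 20 µM dose yields 30% or more activation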
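incubation = overnight seeding at 37 °C, 6 h compound treatment at 37 °C | assay system = CHO-XBP1 cells stably carrying IRE1-XBP1-driven luciferase reporter | input = 1000 cells per well | detection = luciferase luminescence | dosing = single point, 20 µM final compound, 1% DMSO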
CHOP UPR activ: apoptotic UPR (CHOP) activation. CHO-CHOP luciferase reporter, luminescence; percent of tunicamycin response over DMSO baseline. activation, % at 10 µM. 0.34% of 330,000 active;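 active means at 10 µM dose, activation of 40% or more, normalized to positive control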
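System: CHO-CHOP luciferase reporter cell line; amount: 500 cells/well; buffer or medium: F12 medium containing 10% fetal bovine serum; incubation: 6 h compound exposure at 37 °C after overnight seeding; measured by: luciferase luminescence after 10 min with Steady-Glo reagent; evaluation: % reporter activation, DMSO baseline versus tunicamycin full activation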
Mdm2 MdmX PPI: inhibitors of human Mdm2/MdmX interaction. SaOS-2 split-luciferase Mdm2/MdmX complementation, luminescence. inhibition, % at 8 µM. 3% of 330,000 active. AID 485346;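 active means inhibition of at least 50% at 8 µM in the primary screen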
Target sequence (O15151 whole entry, looked up): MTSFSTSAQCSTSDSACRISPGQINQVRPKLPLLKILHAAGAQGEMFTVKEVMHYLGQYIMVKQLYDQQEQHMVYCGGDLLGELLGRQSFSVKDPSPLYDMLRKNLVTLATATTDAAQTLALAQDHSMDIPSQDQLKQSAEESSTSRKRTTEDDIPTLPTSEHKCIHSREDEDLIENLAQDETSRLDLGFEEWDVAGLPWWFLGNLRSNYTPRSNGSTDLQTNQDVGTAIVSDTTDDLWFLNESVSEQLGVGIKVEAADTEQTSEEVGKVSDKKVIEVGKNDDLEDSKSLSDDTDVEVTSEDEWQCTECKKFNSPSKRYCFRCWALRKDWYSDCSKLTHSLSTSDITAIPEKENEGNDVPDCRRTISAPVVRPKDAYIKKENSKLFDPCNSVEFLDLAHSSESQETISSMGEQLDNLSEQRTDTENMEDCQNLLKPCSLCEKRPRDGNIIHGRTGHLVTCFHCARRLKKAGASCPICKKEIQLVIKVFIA
Target sequence (Q00987 whole entry, looked up): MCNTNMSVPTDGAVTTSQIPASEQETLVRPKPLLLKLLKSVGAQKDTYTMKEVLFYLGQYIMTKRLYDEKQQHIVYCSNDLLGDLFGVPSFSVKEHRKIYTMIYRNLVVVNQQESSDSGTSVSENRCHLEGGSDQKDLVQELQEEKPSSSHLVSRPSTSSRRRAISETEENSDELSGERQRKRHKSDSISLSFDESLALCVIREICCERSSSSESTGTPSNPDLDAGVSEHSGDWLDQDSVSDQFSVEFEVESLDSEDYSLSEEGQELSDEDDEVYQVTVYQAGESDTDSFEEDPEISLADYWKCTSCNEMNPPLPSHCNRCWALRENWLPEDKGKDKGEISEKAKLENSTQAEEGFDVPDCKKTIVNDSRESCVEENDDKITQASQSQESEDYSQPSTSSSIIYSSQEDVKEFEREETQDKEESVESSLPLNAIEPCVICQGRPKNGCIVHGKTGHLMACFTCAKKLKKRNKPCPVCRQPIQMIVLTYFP
Granule exo inh: lytic granule exocytosis inhibition. TALL-104 LAMP-1 surface exposure, flow cytometry; cells stimulated with thapsigargin and PMA. inhibition, % at 10 µM. 0.66% of 360,000 active. AID 651702;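 active means inhibition above about 55%, limit read from the data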
ABHD5 PLIN5 PPI: blocks binding of human ABHD5 to perilipin-5; Split G. princeps luciferase complementation, luminescence, 4 h; 0.78% of 360,000 active; inhibition, % at 4 µM;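 active means inhibition above the mean inhibition across every tested compound plus 3 SD, cut at about 22% in these data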
Mdm2-MdmX conf: human Mdm2/MdmX binding inhibition, confirmed; shares compounds with Mdm2 MdmX PPI; luminescent assay; inhibition, % at 8 µM; AID 489028; 55% of 10,000 active; in the data active means inhibition above about 40%
Full FLuc ctr: counter-screen for Mdm2/MdmX inhibitors: full-length luciferase; shares compounds with Mdm2 MdmX PPI; SaOS-2 full-length luciferase counterscreen, luminescence; 77% of 6,200 active; AID 504607; inhibition, % at 8 µM;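 active means mean inhibition at 8 µM reaching about 37%, which flags the compound as non-specific, limit read from the data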;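 further: p53-null SaOS-2 cells with luciferase driven by a doxycycline-inducible promoter; compound on cells about two nights before reading with doxycycline added after day one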
Each line names hits and unclear results; the compound was inactive in the other large screens (follow-up assays come after a bar, where shown). In the library only some 4% were active in any assay of this set; here they are far more common.

CN(C)CCCNc1cc(-c2ccccc2)nc2cc(-c3cccc(F)c3)nn12	Mdm2 MdmX PPI 63 | Mdm2-MdmX conf inactive | Full FLuc ctr 51
O=S1(=O)C=C(Sc2nc3cc(Cl)ccc3o2)c2ccccc21	Mdm2 MdmX PPI 97 | Mdm2-MdmX conf 96 | Full FLuc ctr 51
COc1cc(NC(=O)C/C(C)=N/NC(=O)Cc2ccc(Cl)cc2)c(OC)cc1Cl	none
CN1CCN(C(c2ccc(C(F)(F)F)cc2)c2cc(Cl)c3cccnc3c2O)CC1 (configuration not stated)	Mdm2 MdmX PPI 85.5 (no result: Granule exo inh, ABHD5 PLIN5 PPI) | Mdm2-MdmX conf 81.2 | Full FLuc ctr inactive
Cc1cc(NC(=O)CSc2nc3cc(Cl)ccc3o2)no1	none
Cc1ccc(NC(=O)c2ccccc2NS(=O)(=O)c2ccc(F)cc2)cc1S(=O)(=O)N1CCCCC1	Mdm2 MdmX PPI 89 | Mdm2-MdmX conf 91 | Full FLuc ctr inactive
CCc1nc2ccc(C(=O)NCCCN3CCCC3=O)cn2c1N(C=O)CC	none (no result: XBP1 UPR activ, CHOP UPR activ, Mdm2 MdmX PPI)
CC(C)COc1cccc(-c2cc(C(=O)N/N=C/c3ccncc3)c3ccccc3n2)c1	Mdm2 MdmX PPI 81 | Mdm2-MdmX conf 84 | Full FLuc ctr 47
COc1ccc(-n2ncc3c(=O)n(CC(=O)Nc4ccc5c(c4)OCCO5)cnc32)cc1	none
C=C[C@H](Cc1ccccc1)N(Cc1ccccc1)S(=O)(=O)N(Cc1ccccc1)[C@H](C=C)Cc1ccccc1	Mdm2 MdmX PPI 90 | Mdm2-MdmX conf 63 | Full FLuc ctr 86
O=C1C=C(N2CCN(C(=O)c3ccccc3)CC2)C2(CCCCC2)O1	none
O=C(N=Nc1c(O)[nH]c2ccccc12)c1cc(NS(=O)(=O)c2cccs2)cc(NS(=O)(=O)c2cccs2)c1	Mdm2 MdmX PPI 77.0 | Mdm2-MdmX conf inactive | Full FLuc ctr 79.9
Nc1nnc(CC(=O)N/N=C/c2ccc(-c3ccc(Cl)cc3Cl)o2)s1	Mdm2 MdmX PPI 68 | Mdm2-MdmX conf inactive | Full FLuc ctr 83
Cc1ccc(NC(=O)Cn2nnc(C(=O)NCCc3ccccc3)c2N)c(C)c1	Mdm2 MdmX PPI 61 | Mdm2-MdmX conf inactive
CCOC(=O)[C@]12CCC=C1N(Cc1cccc3ccccc13)C(=O)[C@H](CC(=O)N1CCC(c3ccccc3)CC1)C2	none (no result: XBP1 UPR activ, CHOP UPR activ, Mdm2 MdmX PPI)
CCOC(=O)c1sc(NC(=O)c2cc(-c3ccccc3C)nc3ccccc23)c(C#N)c1C	Mdm2 MdmX PPI 97.1 | Mdm2-MdmX conf 92.2 | Full FLuc ctr inactive
O=C(Nc1ccc(-c2nc3cc(Cl)ccc3c(=O)o2)cc1)c1ccco1	none
O=C(CN1C(=O)c2ccccc2S1(=O)=O)Nc1ccccc1C(=O)NCc1ccco1	none
O=C1C(c2ccnc3ccccc23)=C(O)c2ccccc21	Mdm2 MdmX PPI 51.7 | Mdm2-MdmX conf inactive
COc1cccc2sc(N(CCN(C)C)C(=O)/C=C/c3cccs3)nc12	Mdm2 MdmX PPI 56.0 | Mdm2-MdmX conf inactive
CN(CCO)c1cc(NCCCN2CCC(Cc3ccccc3)CC2)c2nonc2c1[N+](=O)[O-]	none
CCOC(=O)C(Cc1ccc(NC(=O)/C(=C/c2ccccc2)NC(=O)c2ccccc2)cc1)N1C(=O)c2ccccc2C1=O (configuration not stated)	Mdm2 MdmX PPI 52 | Mdm2-MdmX conf inactive
COc1ccccc1-c1nc(C(=O)NCC2CCCO2)cc2c1[nH]c1ccccc12 (configuration not stated)	none
FC(F)Oc1cccc(NC(=S)N2CCN(c3ccccn3)CC2)c1	none
CCc1ccccc1NC(=O)C1CCCC1	none
COc1ccc(/C=N/NC(=O)c2cc(C)oc2C)cc1OCc1ccccc1	Mdm2 MdmX PPI 61.7 | Mdm2-MdmX conf inactive
COC(=O)/C(=C1/Oc2ccc(C(C)(C)C)cc2S1)C(F)(F)F	none
Cc1cc(C)c(C(=O)COC(=O)CNC(=O)c2ccccc2C)c(C)c1	none
CCCCn1nc(C(=O)Nc2ccc3c(c2)OCCO3)c2ccccc2c1=O	Mdm2 MdmX PPI 57.6 | Mdm2-MdmX conf inactive
Cc1cc(Nc2nc3ccccc3nc2Cl)n(-c2ccc([N+](=O)[O-])cc2)n1	Mdm2 MdmX PPI 96 | Mdm2-MdmX conf 49 | Full FLuc ctr 51
Cc1cc(NC(=O)CSc2nncc(=O)n2N)no1	none
CC(Sc1n[nH]c(-c2cccs2)n1)C(=O)Nc1ccccc1F (configuration not stated)	none (no result: XBP1 UPR activ, CHOP UPR activ, Mdm2 MdmX PPI)
O=c1c2ccc([N+](=O)[O-])cc2ncn1CCOc1cccc(Br)c1	none
CCCCCc1ccc(OCCC[n+]2ccccc2)c(CCCCC)c1	Mdm2 MdmX PPI 89 | Mdm2-MdmX conf 76 | Full FLuc ctr inactive
Cc1ccc(-c2nnc3cccc(Cl)n23)cc1	none
C/C(=N\NC(=O)c1nnn(-c2nonc2N)c1CSc1ccccc1)c1ccco1	none
COc1ccc(/C=C/C(=O)c2ccc3c(c2)OCCO3)cc1[N+](=O)[O-]	none
CCOc1ccc(Br)cc1C1=CC(=O)C[C@H](c2ccc(OC)cc2)C1	Mdm2 MdmX PPI 55 | Mdm2-MdmX conf 48 | Full FLuc ctr 48
O=C1/C(=C\c2cc(Br)cc(Br)c2O)SC(=S)N1Cc1ccccc1	Mdm2 MdmX PPI 91 | Mdm2-MdmX conf 79 | Full FLuc ctr 37
Cc1cccc(NC(c2ccc(C)s2)c2ccc3ccc(C)nc3c2O)n1 (configuration not stated)	CHOP UPR activ 93, Mdm2 MdmX PPI 98 | Mdm2-MdmX conf 61 | Full FLuc ctr inactive
O=C(CCCn1c(=O)[nH]c2ccsc2c1=O)N1CCN(c2ccccn2)CC1	none
O=[N+]([O-])c1cc(CN2CCN(c3ccccc3)CC2)c(O)c2ncccc12	Mdm2 MdmX PPI 75.3 | Mdm2-MdmX conf 79.2 | Full FLuc ctr 42.4
CN1C(C(=O)Nc2ccc(OC(F)(F)F)cc2)=CC(c2ccc3c(c2)OCO3)=NS1(=O)=O	none
O=C1C2CCCCC2C(=O)N1c1ccc(NC2CCN(Cc3ccccc3)CC2)c([N+](=O)[O-])c1 (configuration not stated)	none
Cc1cc(C(=O)N2CCN(S(=O)(=O)c3ccccc3C#N)CC2)c(C)o1	none
O=C(c1cnn2c(C(F)(F)F)cc(-c3cccs3)nc12)N1CCN(C(c2ccccc2)c2ccccc2)CC1	Mdm2 MdmX PPI 62 | Mdm2-MdmX conf 59 | Full FLuc ctr 68
Cc1ccc(OCC(=O)NNc2c3ccccc3nc3ccccc23)cc1	Mdm2 MdmX PPI 56.2 | Mdm2-MdmX conf inactive
CN(C)S(=O)(=O)c1cc(NC2CC(=O)N(c3ccc(F)cc3)C2=O)ccc1Cl (configuration not stated)	none
O/N=C/c1ccc(-c2cc(Cl)ccc2Cl)o1	Mdm2 MdmX PPI 57.1 | Mdm2-MdmX conf 41.6 | Full FLuc ctr 52.9
CCCCN(CC)CCCNC(=O)c1cn(CC)c2ccc(S(=O)(=O)N3CCc4ccccc4C3)cc2c1=O	Mdm2 MdmX PPI 56.9 | Mdm2-MdmX conf inactive
CCOC(=O)c1cc(CC)sc1NC(=O)COC(=O)c1cnccn1	none
CC1CN(CCOc2cccc(Oc3ccccc3)c2)CC(C)O1 (configuration not stated)	none

Bioassay records deposited in PubChem by several laboratories.
